Screening results deposited in PubChem by The Scripps Research Institute Molecular Screening Center.
CHO parental Ca = counter-screen for OX1R antagonists: effect in parental CHO cells; AID 463079; hit rate 0.63% among 330,000; parental CHO-K1, ATP-induced calcium, Fluo-8 fluorescence; inhibition, % at 5.6 µM;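 active = inhibition above that plate's mean sample inhibition plus 3 SD, cut at about 26% in these data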
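material = parental CHO cells | also added = ATP as calcium-mobilizing challenge | dosing = single point at 5.6 µM | detection = intracellular calcium via Fluo-8 no-wash fluorescent dye | read-out = % inhibition | benchmarks = low control ATP plus DMSO, high control DMSO only | repeats = one well per compound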
TAAR1 agonist = agonists of human TAAR1. CHO RD-HGA16 TAAR1, Fluo-8 calcium fluorescence; vehicle wells 0%, saturating PEA agonist 100%. activation, % at 3 µM. hit rate 0.99% among 360,000. AID 624467;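 active = activation above the mean activation of all test compounds in the run plus 3 SD, cut at about 38% in these data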
Target sequence (Q96RJ0 whole entry, looked up): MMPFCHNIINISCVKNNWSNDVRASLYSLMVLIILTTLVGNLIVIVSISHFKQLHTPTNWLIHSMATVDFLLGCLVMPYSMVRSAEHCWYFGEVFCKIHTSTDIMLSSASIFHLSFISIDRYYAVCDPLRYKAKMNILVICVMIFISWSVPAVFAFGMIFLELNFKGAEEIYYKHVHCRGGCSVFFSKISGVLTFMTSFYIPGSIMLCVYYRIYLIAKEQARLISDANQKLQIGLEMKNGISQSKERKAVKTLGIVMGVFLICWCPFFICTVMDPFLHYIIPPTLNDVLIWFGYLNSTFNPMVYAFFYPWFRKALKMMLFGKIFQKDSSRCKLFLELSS
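System: CHO-derived RD-HGA16 cells with stable Gα16 and human TAAR1 / Times: 17-24 h plating, Fluo-8 75 min 37 °C, 30 min RT / Technique: calcium-sensitive Fluo-8 signal, excitation 470-495, emission 515-575 nm / Measure: % activation relative to PEA EC100 response / Benchmarks: DMSO and PEA EC100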
TAAR1 antagonist = antagonists of human TAAR1 | CHO RD-HGA16 TAAR1, Fluo-8 calcium fluorescence, antagonist | hit rate 1.5% among 360,000 | inhibition, % at 3 µM | AID 624466;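 active = inhibition above a per-plate cutoff, the mean inhibition of test compounds on that plate plus 3 SD, cut at about 49% in these data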
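Test system – hTAAR1-expressing CHO RD-HGA16 cells, Gα16-coupled · Reagent – β-PEA at EC80 concentration, post-compound challenge · Compound dosing – 3 µM, single point · Timing – 140 s kinetic read after compound, 140 s after agonist · Detection – Fluo-8 intracellular calcium dye fluorescence, real-time kinetic reads · Control set – DMSO and EC80 PEA controls · Repeats – n of 1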
GPR7 antagonist = blocks human GPR7 receptor signaling; hit rate 1.1% among 290,000; GPR7-expressing cells, fluorescence antagonist assay; P48145; inhibition, % at 4.4 µM; AID 1861; in the data active = inhibition above about 16%, passing the limit was not always enough;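 also: cells stimulated with the agonist NPW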
Target sequence (P48145 whole entry, looked up): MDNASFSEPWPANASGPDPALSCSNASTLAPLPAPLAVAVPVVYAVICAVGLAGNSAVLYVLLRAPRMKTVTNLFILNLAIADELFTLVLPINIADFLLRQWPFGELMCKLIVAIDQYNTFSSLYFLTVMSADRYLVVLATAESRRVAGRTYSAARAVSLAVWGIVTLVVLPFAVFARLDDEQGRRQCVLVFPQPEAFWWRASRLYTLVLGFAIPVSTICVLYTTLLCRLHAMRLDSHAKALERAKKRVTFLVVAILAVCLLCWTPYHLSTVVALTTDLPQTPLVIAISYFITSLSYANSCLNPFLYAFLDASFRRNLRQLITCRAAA
OX1R antag-1 = human HCRTR1 antagonism; O43613; CHO/OX1R cells, Fluo-8 calcium fluorescence, orexin A; inhibition, % at 5 µM; hit rate 0.43% among 330,000; AID 434989;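 active = inhibition above its plate's threshold, mean inhibition of all tested compounds on the plate plus 3 SD, cut at about 37% in these data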
OX1R antag-2 = blocks the human orexin 1 receptor; O43613; OX1R-expressing cells, FRET antagonist read-out; inhibition, % at 6.6 µM; hit rate 1.8% among 330,000; AID 485270; in the data active = inhibition mostly above about 38%, no sharp cut-off; inactive = mostly below about 40%
OX1R HTRF conf = confirmation of human orexin 1 receptor antagonists, HTRF format; hit rate 49% among 1,800; shares compounds with OX1R antag-2; inhibition, % at 6.6 µM; OX1R-expressing cells, HTRF antagonist assay; in the data active = inhibition above about 55%;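 also: CHO cells expressing OX1R stimulated with orexin A at about EC80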
CHO-K1 HTRF cnt = counter-screen: parental CHO-K1 HTRF response; shares compounds with OX1R antag-2; parental CHO-K1 cells, HTRF counterscreen; inhibition, % at 6.6 µM; hit rate 48% among 1,800; in the data active = inhibition above about 17%
Hits are given with their value; . = inactive; / = no result given. Most compounds without a hit are left out; they make up all but 4.6% or so of the library.

SMILES	CHO parental Ca	TAAR1 agonist	TAAR1 antagonist	GPR7 antagonist	OX1R antag-1	OX1R antag-2	OX1R HTRF conf	CHO-K1 HTRF cnt
CCOc1ccccc1NC(=O)c1ccc(OCC)c([N+](=O)[O-])c1	.	.	.	.	.	.	/	/
O=[N+]([O-])c1cccc(/C=N/n2cnnc2)c1	.	.	.	.	.	77.4	.	30.8
Cc1cc(NC(=O)COC(=O)CCNS(=O)(=O)c2cccc(C(F)(F)F)c2)no1	.	.	.	.	.	.	/	/
Cc1cccc(-c2c3c(=O)n(C)c(=O)n(C)c3cn2C(C)C)c1	.	.	.	.	.	.	/	/
CN1CCN(C(=O)Nc2ccccc2)CC1	.	.	.	.	.	92	.	.
CC(=O)c1ccc(NC(=O)CSc2nnc(-c3ccco3)o2)cc1	.	.	.	.	.	.	/	/
O=C1NCCOC(=O)[C@H](Cc2ccc(F)cc2)CC/C=C/C[C@H]1CC(=O)N(CCO)Cc1ccccc1	.	.	.	/	.	.	/	/
CCCn1c(CCNC(=O)c2ccco2)nc2ccccc21	.	.	.	.	.	.	/	/
CCN(CC)CCSc1nc(O)c(-c2ccccc2)c(=O)n1-c1ccccc1	.	.	.	.	.	.	/	/
O=[N+]([O-])c1ccc(Sc2cc[n+]([O-])c3ccccc23)c([N+](=O)[O-])c1	.	.	.	.	.	98	55	78
CCOC(=O)c1nn(-c2ccccc2)c(=O)c2c(N)scc12	.	.	.	.	.	108	.	17
N/C(=N\OC(=O)c1ccc2ccccc2c1)c1cccc([N+](=O)[O-])c1	.	.	.	.	.	.	/	/
O=C(N/N=C/c1ccc2cccc(OCc3ccccc3)c2n1)c1ccc(Cl)cc1	.	.	.	.	.	79	.	.
CNC(=O)COC(=O)c1ccc([N+](=O)[O-])cc1Cl	.	.	.	.	.	120	.	74
CCn1c(/C=C/c2cc[n+](C)cc2)nc2ccccc21	.	.	.	.	.	78	.	59
CC(=O)c1cccc(NC(=S)N2CCc3ccccc32)c1	.	.	.	.	.	.	/	/
C[n+]1cnc(-c2ccccc2)cc1-c1ccccc1	.	.	.	.	.	85	.	64
C=CCn1c(=O)c(C#N)cc2c(=O)n3ccccc3nc21	.	.	.	.	.	137	.	34
Cc1c(/C=C/C(=O)c2cccs2)cnn1C	.	.	.	.	.	103	62	.
COc1cccc2c1C(=O)C=C(C)C2=O	.	.	.	.	.	124	72	92
O=C(Cc1ccccc1)NCCc1cn2ccsc2n1	.	.	.	.	.	.	/	/
CCOc1ccc(NC2OCC(O)C(O)C2O)c([N+](=O)[O-])c1 (centres undefined)	.	.	.	.	.	82	.	31
O=C(Nc1ccccc1)[C@@H]1CC=C[C@@H]2CCN(Cc3ccccc3)C(=O)[C@@H]21	.	.	.	/	.	82.8	86.3	.
CCn1c(SCC(=O)Nc2cc(NC(C)=O)ccc2OC)nnc1-c1ccccn1	.	.	.	.	.	.	/	/
Cc1nn(CC(=O)Nc2cc(S(=O)(=O)N3CCOCC3)ccc2Cl)c(C)c1[N+](=O)[O-]	.	.	.	/	.	.	/	/
SMILES	CHO parental Ca	TAAR1 agonist	TAAR1 antagonist	GPR7 antagonist	OX1R antag-1	OX1R antag-2	OX1R HTRF conf	CHO-K1 HTRF cnt
O=C(NCC(=O)N1CCOCC1)c1ccc(Br)o1	.	.	.	/	.	.	/	/
O=C(NC1=C(Nc2ccc(Cl)cc2)C(=O)c2ccccc2C1=O)c1ccccc1	.	.	.	.	.	.	/	/
Cc1ccc(NC(=O)CN2CCCCCC2)cc1Br	.	.	.	.	.	.	/	/
CC(=O)OC[C@@H]1CN(Cc2cccc(C(F)(F)F)c2)C[C@H](n2cnc3c(N4CCOCC4)ncnc32)O1	/	.	.	/	/	/	/	/
CCCCNc1ccc2nsnc2c1[N+](=O)[O-]	.	.	.	.	.	120	59	90
O=C(CN1C(=O)c2ccc([N+](=O)[O-])cc2C1=O)NCc1ccco1	.	.	.	.	.	88	.	53
N=c1c(C(=O)NCc2ccc(F)cc2)cc2c(=O)n3ccccc3nc2n1CCCN1CCOCC1	.	.	.	.	.	82	65	35
O=C(N/N=C/c1ccncc1)c1ccc(COc2cccc3cccnc23)cc1	.	.	.	.	.	.	/	/
O=C(COc1ccc2ccccc2c1)Nc1cccc2cccnc12	.	.	.	.	.	81	.	.
O=C(Nc1c[nH]c(=O)[nH]c1=O)c1ccc([N+](=O)[O-])cc1	.	.	.	.	.	138	.	72
O=C1SCCC1NS(=O)(=O)c1ccc([N+](=O)[O-])cc1 (centres undefined)	.	.	.	.	.	96	.	24
CCCCCCC12Cc3cc(OC)c(OC)cc3C(O1)c1c(cc(C)oc1=O)O2 (centres undefined)	/	.	.	/	/	/	/	/
O=C(N/N=C/c1cc(Br)cc(Cl)c1O)c1ccc2c(c1)OCO2	.	.	.	/	.	.	/	/
Cc1ccc(NC(=O)c2ccc(=O)[nH]n2)cc1S(=O)(=O)Nc1ccc(SC(F)F)cc1	.	.	.	/	.	.	/	/
Nc1ccc2oc(-c3cccc4ccccc34)nc2c1	.	.	.	.	.	82	68	.
O=C(COC(=O)c1n[nH]c2ccccc12)c1ccc(F)c(F)c1	.	.	.	/	.	.	/	/
CC(=O)OC[C@H]1O[C@H](C/C=N/O[C@@H](C)c2cn([C@H](CO)Cc3ccccc3)nn2)C=C[C@@H]1OC(C)=O	.	/	/	.	.	.	/	/
Nc1c(C(=O)N2CCCC2)sc2nc3c(cc12)CCCCCC3	.	.	.	.	.	.	/	/
O=C(NCCN1CCOCC1)c1cc([N+](=O)[O-])cc([N+](=O)[O-])c1	.	.	.	.	.	78.3	.	71.9
O=C(CN(C(=O)c1ccc(Cl)cc1)N1C(=O)C2CCCCC2C1=O)c1ccc(Cl)cc1 (centres undefined)	.	.	.	.	.	.	/	/
CCCCOc1ccccc1NC(=O)Cn1c(-c2nonc2N)nc2ccccc21	.	.	.	.	.	.	/	/
COc1ccc(CC(=O)NNS(=O)(=O)c2ccc3ccccc3c2)cc1OC	.	.	.	.	.	.	/	/
Cc1cc(C(=O)Nc2cccc3cccnc23)ccc1[N+](=O)[O-]	.	.	.	.	.	80	56	.
CC(=O)N1c2ccc(S(=O)(=O)N3CCC(C(=O)Nc4cccc(C)c4)CC3)cc2CC1C (centres undefined)	.	.	.	.	.	.	/	/
CCOC(=O)c1cc2c(=O)n3ccccc3nc2n(CCCOC)c1=NC(=O)c1ccncc1	.	.	.	.	.	85	.	33
CCCCN(C=O)c1c(CC)nc2ccc(C(=O)NCc3ccccc3OC)cn12	/	.	.	/	/	/	/	/
